The results in this text go back to ChEMBL document CHEMBL4028872, “Structure-Activity Relationship, Pharmacological Characterization, and Molecular Modeling of Noncompetitive Inhibitors of the Betaine/γ-Aminobutyric Acid Transporter 1 (BGT1)” (J Med Chem, 2017).

Assay [1] deals with Alpha-2C adrenergic receptor (Homo sapiens) (UniProt P18825). Briefly: Displacement of [3H]rauwolscine from human alpha-2C adrenergic receptor expressed in MDCK cell membranes at 10 uM after 90 mins by scintillation counting method.
The target in assay [2] is Sodium- and chloride-dependent betaine transporter (Homo sapiens, UniProt P48065, H312N). Briefly: Inhibition of human BGT1 H312N mutant expressed in tsA201 cells assessed as reduction in [3H]GABA uptake after 3 mins by scintillation counting method. Type of assay: cell-based. A digest of the protocol: (§1)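 Site-directed mutant transporters transiently transfected (PolyFect) into tsA201 cells, plated and used about 24 h later. Cells were washed with HBSS containing 20 mM HEPES, 1 mM CaCl2 and 1 mM MgCl2, pH 7.4. IC50 was taken from variable-slope sigmoidal fits. Triplicates, at least three independent experiments.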

For assay [3], the target named is Sodium- and chloride-dependent betaine transporter (Homo sapiens, UniProt P48065, K317R). Briefly: Inhibition of human BGT1 K317R mutant expressed in tsA201 cells assessed as reduction in [3H]GABA uptake after 3 mins by scintillation counting method. Type of assay: cell-based. A digest of the protocol:
as §1

For assay [4], the target named is Sodium- and chloride-dependent betaine transporter (Homo sapiens, UniProt P48065, V336A). Briefly: Inhibition of human BGT1 V336A mutant expressed in tsA201 cells assessed as reduction in [3H]GABA uptake after 3 mins by scintillation counting method. Type of assay: cell-based. A digest of the protocol: as §1
The target of assay [5] is Sodium- and chloride-dependent betaine transporter (Homo sapiens, UniProt P48065, S353A). Briefly: Inhibition of human BGT1 S353A mutant expressed in tsA201 cells assessed as reduction in [3H]GABA uptake after 3 mins by scintillation counting method. Format: cell-based. A digest of the protocol:
as §1

In assay [6] the target is Sodium- and chloride-dependent betaine transporter (Homo sapiens, UniProt P48065, F367Y). Briefly: Inhibition of human BGT1 F367Y mutant expressed in tsA201 cells assessed as reduction in [3H]GABA uptake after 3 mins by scintillation counting method. Format: cell-based. A digest of the protocol:
as §1

In assay [7] the target is Sodium- and chloride-dependent betaine transporter (Homo sapiens, UniProt P48065, C382T). Briefly: Inhibition of human BGT1 C382T mutant expressed in tsA201 cells assessed as reduction in [3H]GABA uptake after 3 mins by scintillation counting method. Type of assay: cell-based. A digest of the protocol: as §1
For another assay, the species on record is Homo sapiens. Briefly: Binding affinity to sigma receptor (unknown origin).

The structures appear in SMILES notation. Active and inactive are the calls of the source. The rule behind the calls is not given here.

Sequence of Sodium- and chloride-dependent betaine transporter (Homo sapiens, UniProt P48065, V336A) (P48065 whole entry V336A): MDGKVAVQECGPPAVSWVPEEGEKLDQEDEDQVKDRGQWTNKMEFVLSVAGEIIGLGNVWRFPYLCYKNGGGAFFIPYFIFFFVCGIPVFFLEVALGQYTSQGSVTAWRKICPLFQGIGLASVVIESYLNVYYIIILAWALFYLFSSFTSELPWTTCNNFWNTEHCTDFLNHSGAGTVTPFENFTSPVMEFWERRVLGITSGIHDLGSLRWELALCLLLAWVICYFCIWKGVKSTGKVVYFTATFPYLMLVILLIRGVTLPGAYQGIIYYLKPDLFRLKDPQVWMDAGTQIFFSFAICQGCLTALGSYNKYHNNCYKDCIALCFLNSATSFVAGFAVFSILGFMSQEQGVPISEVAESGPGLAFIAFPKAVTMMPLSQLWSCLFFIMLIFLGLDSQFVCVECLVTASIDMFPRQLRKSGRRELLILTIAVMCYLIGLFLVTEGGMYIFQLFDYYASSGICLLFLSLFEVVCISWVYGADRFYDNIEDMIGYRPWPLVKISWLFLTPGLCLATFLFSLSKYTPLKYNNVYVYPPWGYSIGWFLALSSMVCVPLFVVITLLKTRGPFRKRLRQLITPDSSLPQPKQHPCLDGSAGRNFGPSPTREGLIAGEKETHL
Sequence of Sodium- and chloride-dependent betaine transporter (Homo sapiens, UniProt P48065, F367Y) (P48065 whole entry F367Y): as the sequence (P48065 whole entry V336A) above, with A336V, F367Y counted along it
Sequence of Sodium- and chloride-dependent betaine transporter (Homo sapiens, UniProt P48065, S353A) (P48065 whole entry S353A): as the sequence (P48065 whole entry V336A) above, with A336V, S353A counted along it
Sequence of Sodium- and chloride-dependent betaine transporter (Homo sapiens, UniProt P48065, C382T) (P48065 whole entry C382T): as the sequence (P48065 whole entry V336A) above, with A336V, C382T counted along it
Sequence of Sodium- and chloride-dependent betaine transporter (Homo sapiens, UniProt P48065, K317R) (P48065 whole entry K317R): as the sequence (P48065 whole entry V336A) above, with K317R, A336V counted along it
Sequence of Sodium- and chloride-dependent betaine transporter (Homo sapiens, UniProt P48065, H312N) (P48065 whole entry H312N): as the sequence (P48065 whole entry V336A) above, with H312N, A336V counted along it
Sequence of Alpha-2C adrenergic receptor (Homo sapiens) (P18825 whole entry): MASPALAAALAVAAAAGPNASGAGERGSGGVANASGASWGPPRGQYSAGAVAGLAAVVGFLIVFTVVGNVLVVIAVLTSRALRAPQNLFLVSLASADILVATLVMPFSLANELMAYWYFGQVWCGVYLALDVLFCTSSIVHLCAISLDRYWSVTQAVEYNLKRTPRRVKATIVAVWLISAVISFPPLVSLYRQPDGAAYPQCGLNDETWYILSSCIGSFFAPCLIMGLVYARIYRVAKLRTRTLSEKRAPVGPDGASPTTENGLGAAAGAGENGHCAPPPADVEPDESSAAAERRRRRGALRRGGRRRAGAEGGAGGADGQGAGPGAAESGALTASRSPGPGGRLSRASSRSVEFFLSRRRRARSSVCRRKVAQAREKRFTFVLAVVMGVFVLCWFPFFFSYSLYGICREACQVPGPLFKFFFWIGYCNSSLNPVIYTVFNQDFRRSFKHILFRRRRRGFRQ

For the molecule `O=C(NC1CCN(Cc2ccccc2)CC1)c1ccc(Cl)cc1Cl`, the inhibition entry in assay [1] is “Active”. Further, the IC50 in assay [2] is 8 µM; in assay [3], 13 µM; in assay [4] (read-out: IC50), 2 µM; in assay [4] (read-out: pIC50 (converted)), 1.66 µM; in assay [5], 17 µM; in assay [6] (read-out: IC50), 5 µM. Also, the figures for the IC50 in assay [6] (read-out: pIC50 (converted)) and in assay [7] were 6.03 µM and 15 µM, respectively.

Take `O=C(NC1CCN(Cc2ccccc2)CC1)c1ccc(Cl)nc1Cl`: the result in the assay listed under Homo sapiens was Active.
